In brackets after ≈: the same amount, converted by molar mass.
Assays:
Plasmodium falciparum = test: In vitro antimalarial activity against Plasmodium falciparum FCR3; format: functional, organism-based
Outline: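 P. falciparum FCR-3 kept in candle jars in RPMI 1640 with 10% human serum, sorbitol-synchronized for at least three cycles. Serially diluted compounds plus ring-stage parasitized cells (0.5-1% parasitemia, 5-10% hematocrit), 37 °C for 24 h, then 2 μCi [3H]hypoxanthine added and incubated 24 h more. Cells harvested, scintillation counted, drug-free parasitized controls run alongside.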

[1] = Partition coefficient (logP); format: physicochemical; conditions: octanol/water
Outline: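 log P estimated from C-18 HPLC retention index. Retention times taken on thermospray LC/MS, isocratic 50% (v/v) methanol in water with 0.1 M ammonium acetate at 1 mL/min, positive ion, filament on, vaporizer tip 7 °C below take-off temperature, block 184 °C.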

Structure (SMILES) | IC50 (Plasmodium falciparum) | logP ([1]; read-out: logP) | logP [1]
CCO[C@H]1O[C@@H]2O[C@@]3(C)CC[C@H]4[C@H](C)[C@@H](O[C@H]5O[C@@H](C(=O)O)[C@H](O)[C@@H](O)[C@@H]5O)C[C@@H]([C@H]1C)[C@@]24OO3 | 0.0893 µg/mL (≈ 0.177 µM) | 0.61 | –
CCO[C@H]1O[C@@H]2O[C@@]3(C)CC[C@H]4[C@H](CO[C@H]5O[C@@H](C(=O)O)[C@H](O)[C@@H](O)[C@@H]5O)CC[C@@H]([C@H]1C)[C@@]24OO3 | 6 µg/mL (≈ 11.9 µM) | 1.05 | –
CCO[C@H]1O[C@@H]2O[C@@]3(C)CC[C@H]4[C@H](C)[C@H](O[C@H]5O[C@@H](C(=O)O)[C@H](O)[C@@H](O)[C@@H]5O)C[C@@H]([C@H]1C)[C@@]24OO3 | 6.56 µg/mL (≈ 13 µM) | 0.93 | –
C[C@H]1[C@H](O[C@@H]2O[C@H](C(=O)O)C(O)[C@H](O)C2O)O[C@@H]2O[C@H]3CC[C@H]4[C@H](C)CC[C@@H]1[C@@]24OO3 (stereo partly drawn) | 6 µg/mL (≈ 13.4 µM) | 1.08 | –
C[C@H]1[C@@H](O[C@@H]2O[C@H](C(=O)O)C(O)[C@H](O)C2O)O[C@@H]2O[C@H]3CC[C@H]4[C@H](C)CC[C@@H]1[C@@]24OO3 (stereo partly drawn) | 0.255 µg/mL (≈ 0.571 µM) | 1.8 | –
CCO[C@H]1O[C@@H]2O[C@@]3(C)CC[C@H]4[C@H](C)[C@@H](O)C[C@@H]([C@H]1C)[C@@]24OO3 | – | 1.93 | –
CCO[C@H]1O[C@@H]2O[C@@]3(C)CC[C@H]4[C@H](CO)CC[C@@H]([C@H]1C)[C@@]24OO3 | – | 2.08 | –
CCO[C@H]1O[C@@H]2O[C@@]3(C)CC[C@H]4[C@H](C)[C@H](O)C[C@@H]([C@H]1C)[C@@]24OO3 | – | 2.14 | –
CCO[C@H]1O[C@@H]2O[C@@]3(C)C[C@H](O)[C@H]4[C@H](C)CC[C@@H]([C@H]1C)[C@@]24OO3 | – | 2.7 | –
CCO[C@H]1O[C@@H]2O[C@@]3(C)CC[C@H]4[C@H](C)CC[C@@H]([C@H]1C)[C@@]24OO3 [ARTEMOTIL] | 0.0013 µg/mL (≈ 0.00416 µM) | 3.89 | –
C[C@H]1[C@@H](O)O[C@@H]2O[C@@]3(C)CC[C@H]4[C@H](C)CC[C@@H]1[C@@]24OO3 [ARTENIMOL] | 0.0107 µg/mL (≈ 0.0376 µM) | – | 2.45

— ChEMBL document CHEMBL1128379, “Synthesis, characterization, and antimalarial activity of the glucuronides of the hydroxylated metabolites of arteether” (J Med Chem, 1995)
